From paper PMC9321909 (British Journal of Haematology, 2022)

Legend:
[1] = format: in vivo, human (Chinese patients)
[2] = system: relapsed/refractory B‐cell malignancies; test: Anti-tumour activity assessment by disease-specific tumour response criteria; format: in vivo, human (Chinese patients)
Summary of the method: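 Oral test compound at 320 mg QD or 160 mg BID until progression or unacceptable toxicity. Investigators assessed response every 12 weeks for one year after the first dose, then every 24 weeks. Criteria were iwCLL for CLL, NCI Working Group NHL criteria for SLL, FL, MZL and MCL, and International Workshops on WM criteria for WM. 95% CIs for rates were computed by Clopper–Pearson.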

[3] = part I, 160 mg BID, CLL/SLL (n = 5)
[4] = part I, 160 mg BID, NHL (n = 5)
[5] = part I, 160 mg BID, Total (N = 11)
[6] = part I, 320 mg QD, CLL/SLL (n = 4)
[7] = part I, 320 mg QD, Total (N = 10)

C=CC(=O)N1CCC([C@@H]2CCNc3c(C(N)=O)c(-c4ccc(Oc5ccccc5)cc4)nn32)CC1 [zanubrutinib]
half-life ([1]; human, plasma, oral): 2.3 to 3.4 h | time of C max post dose ([1]; oral 160 mg and 320 mg doses): ~ 2 h | Best overall response: CR ([2]; CLL/SLL (n = 9)): 3 (33.3) n (%) | Best overall response: CRi ([2]; CLL/SLL (n = 9)): 0 (0.0) n (%) | Best overall response: Discontinued prior to first assessment ([2]; CLL/SLL (n = 9)): 0 (0.0) n (%) | Best overall response: MR ([2]; CLL/SLL (n = 9)): 0 (0.0) n (%) | Best overall response: PD ([2]; CLL/SLL (n = 9)): 0 (0.0) n (%) | Best overall response: PR ([2]; CLL/SLL (n = 9)): 5 (55.6) n (%) | Best overall response: PR‐L ([2]; CLL/SLL (n = 9)): 1 (11.1) n (%) | Best overall response: Stable disease ([2]; CLL/SLL (n = 9)): 0 (0.0) n (%) | Best overall response: VGPR ([2]; CLL/SLL (n = 9)): 0 (0.0) n (%) | Complete response rate ([2]; CLL/SLL (n = 9)): 3 (33.3) n (%) | Overall response rate ([2]; CLL/SLL (n = 9)): 9 (100.0) n (%) | Partial response rate (PR or better) ([2]; CLL/SLL (n = 9)): 8 (88.9) n (%) | median PFS ([2]; CLL/SLL patients): 44.3 months | Best overall response: CR ([2]; FL (n = 26)): 4 (15.4) n (%) | Best overall response: CRi ([2]; FL (n = 26)): 0 (0.0) n (%) | Best overall response: Discontinued prior to first assessment ([2]; FL (n = 26)): 3 (11.5) n (%) | Best overall response: MR ([2]; FL (n = 26)): 0 (0.0) n (%) | Best overall response: PD ([2]; FL (n = 26)): 4 (15.4) n (%) | Best overall response: PR ([2]; FL (n = 26)): 8 (30.8) n (%) | Best overall response: PR‐L ([2]; FL (n = 26)): 0 (0.0) n (%) | Best overall response: Stable disease ([2]; FL (n = 26)): 7 (26.9) n (%) | Best overall response: VGPR ([2]; FL (n = 26)): 0 (0.0) n (%) | Complete response rate ([2]; FL (n = 26)): 4 (15.4) n (%) | Overall response rate ([2]; FL (n = 26)): 12 (46.2) n (%) | Partial response rate (PR or better) ([2]; FL (n = 26)): 12 (46.2) n (%) | Best overall response: CR ([2]; MCL (n = 2)): 1 (50.0) n (%) | Best overall response: CRi ([2]; MCL (n = 2)): 0 (0.0) n (%) | Best overall response: Discontinued prior to first assessment ([2]; MCL (n = 2)): 0 (0.0) n (%) | Best overall response: MR ([2]; MCL (n = 2)): 0 (0.0) n (%) | Best overall response: PD ([2]; MCL (n = 2)): 0 (0.0) n (%) | Best overall response: PR ([2]; MCL (n = 2)): 0 (0.0) n (%) | Best overall response: PR‐L ([2]; MCL (n = 2)): 0 (0.0) n (%) | Best overall response: Stable disease ([2]; MCL (n = 2)): 1 (50.0) n (%) | Best overall response: VGPR ([2]; MCL (n = 2)): 0 (0.0) n (%) | Complete response rate ([2]; MCL (n = 2)): 1 (50.0) n (%) | Overall response rate ([2]; MCL (n = 2)): 1 (50.0) n (%) | Partial response rate (PR or better) ([2]; MCL (n = 2)): 1 (50.0) n (%) | Best overall response: CR ([2]; MZL (n = 5)): 0 (0.0) n (%) | Best overall response: CRi ([2]; MZL (n = 5)): 0 (0.0) n (%) | Best overall response: Discontinued prior to first assessment ([2]; MZL (n = 5)): 2 (40.0) n (%) | Best overall response: MR ([2]; MZL (n = 5)): 0 (0.0) n (%) | Best overall response: PD ([2]; MZL (n = 5)): 0 (0.0) n (%) | Best overall response: PR ([2]; MZL (n = 5)): 0 (0.0) n (%) | Best overall response: PR‐L ([2]; MZL (n = 5)): 0 (0.0) n (%) | Best overall response: Stable disease ([2]; MZL (n = 5)): 3 (60.0) n (%) | Best overall response: VGPR ([2]; MZL (n = 5)): 0 (0.0) n (%) | Complete response rate ([2]; MZL (n = 5)): 0 (0.0) n (%) | Overall response rate ([2]; MZL (n = 5)): 0 (0.0) n (%) | Partial response rate (PR or better) ([2]; MZL (n = 5)): 0 (0.0) n (%) | Best overall response: CR ([2]; Total (N = 44)): 8 (18.2) n (%) | Best overall response: CRi ([2]; Total (N = 44)): 0 (0.0) n (%) | Best overall response: Discontinued prior to first assessment ([2]; Total (N = 44)): 5 (11.4) n (%) | Best overall response: MR ([2]; Total (N = 44)): 0 (0.0) n (%) | Best overall response: PD ([2]; Total (N = 44)): 4 (9.1) n (%) | Best overall response: PR ([2]; Total (N = 44)): 14 (31.8) n (%) | Best overall response: PR‐L ([2]; Total (N = 44)): 1 (2.3) n (%) | Best overall response: Stable disease ([2]; Total (N = 44)): 12 (27.3) n (%) | Best overall response: VGPR ([2]; Total (N = 44)): 0 (0.0) n (%) | Complete response rate ([2]; Total (N = 44)): 8 (18.2) n (%) | Overall response rate ([2]; Total (N = 44)): 23 (52.3) n (%) | Partial response rate (PR or better) ([2]; Total (N = 44)): 22 (50.0) n (%) | Best overall response: CR ([2]; WM (n = 2)): 0 (0.0) n (%) | Best overall response: CRi ([2]; WM (n = 2)): 0 (0.0) n (%) | Best overall response: Discontinued prior to first assessment ([2]; WM (n = 2)): 0 (0.0) n (%) | Best overall response: MR ([2]; WM (n = 2)): 0 (0.0) n (%) | Best overall response: PD ([2]; WM (n = 2)): 0 (0.0) n (%) | Best overall response: PR ([2]; WM (n = 2)): 1 (50.0) n (%) | Best overall response: PR‐L ([2]; WM (n = 2)): 0 (0.0) n (%) | Best overall response: Stable disease ([2]; WM (n = 2)): 1 (50.0) n (%) | Best overall response: VGPR ([2]; WM (n = 2)): 0 (0.0) n (%) | Complete response rate ([2]; WM (n = 2)): 0 (0.0) n (%) | Overall response rate ([2]; WM (n = 2)): 1 (50.0) n (%) | Partial response rate (PR or better) ([2]; WM (n = 2)): 1 (50.0) n (%) | complete response rate (CRR) ([2]; all 44 patients): 18.2% | overall response rate (ORR) ([2]; all 44 patients): 52.3% | median PFS ([2]; all patients): 16.4 months | median DOR (PR‐L or better) ([2]; all responders): 13.9 months | median time to response ([2]; all subtypes, responders (n = 23)): 2.8 months | Complete response rate [2, 3]: 2 (40.0) n (%) | Overall response rate [2, 3]: 5 (100.0) n (%) | Partial response rate (PR or better) [2, 3]: 4 (80.0) n (%) | Complete response rate [2, 4]: 1 (20.0) n (%) | Overall response rate [2, 4]: 3 (60.0) n (%) | Partial response rate (PR or better) [2, 4]: 3 (60.0) n (%) | Complete response rate [2, 5]: 3 (27.3) n (%) | Overall response rate [2, 5]: 8 (72.7) n (%) | Partial response rate (PR or better) [2, 5]: 7 (63.6) n (%) | Complete response rate ([2]; part I, 160 mg BID, WM (n = 1)): 0 (0.0) n (%) | Overall response rate ([2]; part I, 160 mg BID, WM (n = 1)): 0 (0.0) n (%) | Partial response rate (PR or better) ([2]; part I, 160 mg BID, WM (n = 1)): 0 (0.0) n (%) | Complete response rate [2, 6]: 1 (25.0) n (%) | Overall response rate [2, 6]: 4 (100.0) n (%) | Partial response rate (PR or better) [2, 6]: 4 (100.0) n (%) | Complete response rate ([2]; part I, 320 mg QD, NHL (n = 5)): 1 (20.0) n (%) | Overall response rate ([2]; part I, 320 mg QD, NHL (n = 5)): 3 (60.0) n (%) | Partial response rate (PR or better) ([2]; part I, 320 mg QD, NHL (n = 5)): 3 (60.0) n (%) | Complete response rate [2, 7]: 2 (20.0) n (%) | Overall response rate [2, 7]: 8 (80.0) n (%) | Partial response rate (PR or better) [2, 7]: 8 (80.0) n (%) | Complete response rate ([2]; part I, 320 mg QD, WM (n = 1)): 0 (0.0) n (%) | Overall response rate ([2]; part I, 320 mg QD, WM (n = 1)): 1 (100.0) n (%) | Partial response rate (PR or better) ([2]; part I, 320 mg QD, WM (n = 1)): 1 (100.0) n (%) | Study day at disease progression ([2]; patient 101 016, FL): Day 162 | Study day at disease progression ([2]; patient 102 002, CLL): Day 672 | BOR by investigator ([2]; patient 102 004, WM): Stable disease | Study day at disease progression ([2]; patient 102 004, WM): Day 336 | BOR by investigator ([2]; patient 102 006, CLL): PR‐L | Study day at disease progression ([2]; patient 102 006, CLL): Day 1345 | CRR ([2]; patients with CLL/SLL): 33.3% | median overall survival ([2]; total population): not reached
